According to ChEMBL document CHEMBL1629489, “Novel 6-[(hetero)arylamino]thieno[3,2-b]pyridines: synthesis and antitumoral activities” (2010):

Columns and labels:
Assay type in all cases: functional
MCF7 = test: Growth inhibition of human MCF7 cells after 48 hrs by sulforhodamine B assay; details: MCF7, 48 h
Summary of the method: (§1)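 Adherent cells in RPMI-1640 with 5% heat-inactivated FBS, 2 mM glutamine and penicillin/streptomycin at 37 °C and 5% CO₂. Plated at 1.5 × 10⁵ cells/mL (MCF-7) or 0.75 × 10⁵ cells/mL (A375-C5, NCI-H460), then incubated 24 h. Exposed 48 h to five serial dilutions from DMSO stocks (≤0.25% DMSO). SRB staining, absorbance at 492 nm. GI50 is the mean ± SEM of three independent duplicate experiments.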

[1] = Growth inhibition of human A375-C5 cells after 48 hrs by sulforhodamine B assay; details: A375-C5, 48 h; summary of the method: as §1
NCI-H460 = test: Growth inhibition of human NCI-H460 cells after 48 hrs by sulforhodamine B assay; details: NCI-H460, 48 h; summary of the method: as §1

| SMILES | GI50 (MCF7) [µM] | GI50 [1] [µM] | GI50 (NCI-H460) [µM] |
| --- | --- | --- | --- |
| COC(=O)c1sc2cc(Nc3ccc(OC)cc3)cnc2c1N | 124 | > 150 | 95 |
| COC(=O)c1sc2cc(Nc3ccccc3Br)cnc2c1N | 28.9 | 34.1 | 30.9 |
| COC(=O)c1sc2cc(Nc3ccc(OC)cc3OC)cnc2c1N | 26.3 | 27.3 | 26.3 |
| COC(=O)c1sc2cc(Nc3ccc(F)cc3Br)cnc2c1N | 28.9 | 34 | 31.3 |
| COC(=O)c1sc2cc(Nc3ccccn3)cnc2c1N | > 150 | > 150 | > 150 |
| COC(=O)c1sc2cc(Nc3nc4ccccc4s3)cnc2c1N | 6 | 3.5 | 6.4 |
| COC(=O)c1sc2cc(Nc3cc(OC)ccc3Cl)cnc2c1N | 22.1 | 25.8 | 21.7 |
| COC(=O)c1sc2cc(Nc3cc(OC)cc(OC)c3)cnc2c1N | > 150 | > 150 | > 150 |
| COC(=O)c1sc2cc(Nc3ccc4[nH]ccc4c3)cnc2c1N | 18.1 | 17.3 | 15.8 |
| COC(=O)c1sc2cc(Nc3ncccn3)cnc2c1N | > 150 | > 150 | > 150 |
| COc1cccc2c1C(=O)c1c(O)c3c(c(O)c1C2=O)C[C@@](O)(C(=O)CO)C[C@@H]3O[C@H]1C[C@H](N)[C@H](O)[C@H](C)O1 [DOXORUBICIN] | 0.0433 | 0.13 | 0.0356 |
| COC(=O)c1sc2cc(Nc3cccnc3)cnc2c1N | 82.4 | > 150 | 49.4 |
| COC(=O)c1sc2cc(Nc3ccc(OC)c(OC)c3)cnc2c1N | 30 | 26.3 | 26.2 |
| COC(=O)c1sc2cc(Nc3nccc4ccccc34)cnc2c1N | > 150 | > 150 | > 150 |
